{"data": "Published values gathered from unrelated publications", "cell line": "MCF7", "observed": "cell growth or viability", "note": "Each line is one published result; the experiments were not run side by side."}
{"SMILES": "COc1ccc(Nc2nc(-n3nc(C)cc3C)nc(-n3nc(C)cc3C)n2)cc1", "assay": "MTT", "conditions": "72 h", "IC50": "12 µM"}
{"SMILES": "CC1(C)CC[C@]2(C(=O)O)CC[C@]3(C)C(=CC[C@@H]4[C@@]5(C)CC[C@H](O)C(C)(C)[C@@H]5CC[C@]43C)[C@@H]2C1", "assay": "MTT", "conditions": "48 h", "IC50": "> 100 µM"}
{"SMILES": "CCOc1ccc(-c2nc3ccccc3n2Cc2ccccc2)cc1", "assay": "MTT", "IC50": "40.1 µM"}
{"SMILES": "O=C(N/N=C/c1cccn1CCN1CCCC1)Nc1cc2c(Nc3ccc(F)c(Cl)c3)ncnc2cc1O[C@H]1CCOC1", "assay": "MTT", "conditions": "72 h", "IC50": "1.2 µM"}
{"SMILES": "c1cncc(-c2nc3ccccc3[nH]2)c1", "assay": "MTT", "conditions": "48 h", "IC50": "> 100 µM"}
{"SMILES": "COc1cccc2c1C(=O)c1c(O)c3c(c(O)c1C2=O)C[C@@](O)(C(=O)CO)C[C@@H]3O[C@H]1C[C@H](N)[C@H](O)[C@H](C)O1", "assay": "MTT", "conditions": "48 h", "IC50": "3.1 µM"}
{"SMILES": "O=C(NC(=S)NC1CCCCC1)c1ccc2ccccc2c1", "conditions": "48 h", "IC50": "5.22 µM"}
{"SMILES": "CS(=O)(=O)c1ccc(-n2cc(C=N/N=c3\\[nH]c(-c4ccc(Br)cc4)cs3)c(-c3ccc([N+](=O)[O-])cc3)n2)cc1", "assay": "MTT", "conditions": "48 h", "IC50": "19.9 µM"}
{"SMILES": "O=C1Nc2c(C(F)(F)F)cccc2C1(c1ccc(OC(F)(F)F)cc1)c1c(F)cc(O)cc1F (centres unmarked)", "assay": "resazurin", "conditions": "24 h", "IC50": "0.549 µM"}
{"SMILES": "COc1cccc2c1C(=O)c1c(O)c3c(c(O)c1C2=O)C[C@@](O)(C(=O)CO)C[C@@H]3O[C@H]1C[C@H](N)[C@H](O)[C@H](C)O1", "assay": "SRB", "IC50": "0.18 µM"}
{"SMILES": "CN(C)C/C=C/C(=O)Nc1cc2c(Nc3ccc(F)c(Cl)c3)ncnc2cc1O[C@H]1CCOC1", "assay": "MTT", "conditions": "72 h", "IC50": "1.8 µM"}
{"SMILES": "O=C(NC(=S)Nc1ccccc1)c1ccc2ccccc2c1", "conditions": "48 h", "IC50": "5.11 µM"}
{"SMILES": "C[C@H]1[C@@H](O)O[C@@H]2O[C@@]3(C)CC[C@H]4[C@H](C)CC[C@@H]1[C@@]24OO3", "assay": "CCK-8", "conditions": "48 h", "IC50": "> 50 µM"}
{"SMILES": "COc1cc2ncnc(Nc3ccc(F)c(Cl)c3)c2cc1NC(=O)N/N=C/c1cccn1CCN(C)C", "assay": "MTT", "conditions": "72 h", "IC50": "3.21 µM"}
{"SMILES": "Cc1ccc2nc(-c3ccc([N+](=O)[O-])cc3)n(Cc3ccccc3)c2c1", "assay": "MTT", "IC50": "7.86 µM"}
{"SMILES": "COc1ccc(-c2ccc3ncnc(Nc4cccc(C(F)(F)F)c4)c3c2)cc1", "assay": "MTT", "conditions": "24 h", "IC50": "11.7 µM"}
{"SMILES": "Cc1ccc2c(Br)cc(Br)c(O)c2n1", "assay": "MTT", "conditions": "48 h", "IC50": "> 150 µM"}
{"SMILES": "COc1cc2c(Nc3ccc(NC(=O)c4ccccc4)cc3)ncnc2cc1OCCCN1CCOCC1", "assay": "MTS", "conditions": "48 h", "IC50": "3.1 µM"}
{"SMILES": "C=CCn1c(-c2ccc(Cl)c(Cl)c2)nc2ccccc21", "assay": "MTT", "IC50": "50 µM"}
{"SMILES": "COc1cc2ncnc(Nc3ccc(F)c(Cl)c3)c2cc1NC(=O)N/N=C/CN1CCCCC1", "assay": "MTT", "conditions": "72 h", "IC50": "6.42 µM"}
{"SMILES": "O=c1c(O)c(-c2ccc(O)c(O)c2)oc2cc(O)cc(O)c12", "assay": "WST-1", "conditions": "48 h", "IC50": "11.7 µM"}
{"SMILES": "CN(C)CCCn1cccc1/C=N/NC(=O)Nc1cc2c(Nc3ccc(F)c(Cl)c3)ncnc2cc1O[C@H]1CCOC1", "assay": "MTT", "conditions": "72 h", "IC50": "6.17 µM"}
{"SMILES": "CSc1nc(/N=C/c2ccc(O)cc2)n(-c2ccc(C(=O)O)cc2)n1", "assay": "MTT", "IC50": "34.8 µM"}
{"SMILES": "FC(F)(F)c1cccc(Nc2ncnc3ccc(NCc4ccccc4)cc23)c1", "assay": "MTT", "conditions": "24 h", "IC50": "6.83 µM"}
{"SMILES": "CC(=O)O[C@H]1C(=O)[C@@]2(C)[C@H]([C@H](OC(=O)c3ccccc3)[C@]3(O)C[C@H](OC(=O)[C@H](O)[C@@H](NC(=O)c4ccccc4)c4ccccc4)C(C)=C1C3(C)C)[C@]1(OC(C)=O)CO[C@@H]1C[C@@H]2O", "conditions": "72 h", "IC50": "0.011 µM"}
{"SMILES": "Cc1ccc2nc(-c3ccccc3O)[nH]c2c1", "assay": "MTT", "conditions": "48 h", "IC50": "18 µM"}
{"SMILES": "CCN(CC)C(=S)NC(=O)c1ccc2ccccc2c1", "conditions": "48 h", "IC50": "4.72 µM"}
{"SMILES": "CSc1ccc(-c2nc3ccccc3[nH]2)cc1", "assay": "MTT", "conditions": "48 h", "IC50": "33.2 µM"}
{"SMILES": "O=S(=O)(Cc1ccccc1)NN=Cc1cn(CCN2CCOCC2)c2ccccc12", "assay": "MTT", "conditions": "48 h", "IC50": "62.5 µM"}
{"SMILES": "CN1CCN(CCn2cccc2/C=N/NC(=O)Nc2cc3c(Nc4ccc(F)c(Cl)c4)ncnc3cc2O[C@H]2CCOC2)CC1", "assay": "MTT", "conditions": "72 h", "IC50": "2.42 µM"}
{"SMILES": "Nc1ccc(-c2csc(Nc3ccc4c(O)ncnc4c3)n2)cc1", "assay": "MTT", "IC50": "8.29 µM"}
{"SMILES": "CC(=O)O[C@H]1C(=O)[C@@]2(C)[C@H]([C@H](OC(=O)c3ccccc3)[C@]3(O)C[C@H](OC(=O)[C@H](O)[C@@H](NC(=O)c4ccccc4)c4ccccc4)C(C)=C1C3(C)C)[C@]1(OC(C)=O)CO[C@@H]1C[C@@H]2O", "assay": "MTT", "conditions": "48 h", "IC50": "0.006 µM"}
{"SMILES": "CC[C@H](C)C(=O)O[C@H]1C[C@H](O)C=C2C=C[C@H](C)[C@H](CC[C@@H](O)C[C@@H](O)CC(=O)O)[C@H]21", "assay": "SRB", "conditions": "72 h", "IC50": "98 µg/mL"}
{"SMILES": "c1cc2c(cc1CNCC1CCNCC1)OCO2", "assay": "MTT", "conditions": "72 h", "IC50": "> 100 µM"}
{"SMILES": "COc1cc2ncnc(Nc3ccc(F)c(Cl)c3)c2cc1NC(=O)N/N=C/c1cccn1CCN1CCOCC1", "assay": "MTT", "conditions": "72 h", "IC50": "1.17 µM"}
{"SMILES": "COc1ccc(C(=O)O[C@@H]2CN3Cc4c(cc5c(c4OC)OCO5)[C@@]24C=C[C@H](OC)C[C@@H]34)cc1", "assay": "WST-1", "IC50": "> 10 µM"}
{"SMILES": "Cc1ccc(O)c(/C=N/c2nc(Oc3ccccc3)nn2-c2ccc(C(=O)O)cc2)c1", "assay": "MTT", "IC50": "30.3 µM"}
{"SMILES": "Oc1ncnc2cc(Nc3nc(-c4ccc(F)cc4)cs3)ccc12", "assay": "MTT", "IC50": "3.71 µM"}
{"SMILES": "COC(=O)/C=C1\\S/C(=N\\C(=O)c2ccc3ccccc3c2)N(C2CCCCC2)C1=O", "conditions": "48 h", "IC50": "14.3 µM"}
{"SMILES": "COC(=O)c1ccc(-n2nc(SC)nc2N)cc1", "assay": "MTT", "IC50": "23.4 µM"}
{"SMILES": "O=c1c(O)c(-c2ccc(O)cc2)oc2cc(O)cc(O)c12", "assay": "WST-1", "conditions": "48 h", "IC50": "27.2 µM"}
{"SMILES": "COc1cc(CNCC2CCNCC2)ccc1OCc1cccc(C)c1", "assay": "MTT", "conditions": "72 h", "IC50": "> 100 µM"}
{"SMILES": "F[B-](F)(F)F.[Fe+3].c1cc[cH-]c1.c1cc[cH-]c1", "assay": "MTT", "IC50": "150 µM"}
{"SMILES": "Oc1ccc(Br)cc1-c1nc2ccccc2[nH]1", "assay": "MTT", "conditions": "48 h", "IC50": "5.1 µM"}
{"SMILES": "O=C(N/N=C/c1cccn1CCCN1CCOCC1)Nc1cc2c(Nc3ccc(F)c(Cl)c3)ncnc2cc1O[C@H]1CCOC1", "assay": "MTT", "conditions": "72 h", "IC50": "5.57 µM"}
{"SMILES": "Cc1ccc2nc(-c3ccc(F)cc3)n(Cc3ccccc3)c2c1", "assay": "MTT", "IC50": "43.1 µM"}
{"SMILES": "Oc1ccccc1-c1ccc2ncnc(Nc3cccc(C(F)(F)F)c3)c2c1", "assay": "MTT", "conditions": "24 h", "IC50": "7.13 µM"}
